# Test results as given in ChEMBL document CHEMBL4765483 (J Med Chem, 2021).
# Molecular target: T1, Adenosine receptor A1 (Homo sapiens) (UniProt P30542)
# T1 sequence (whole entry): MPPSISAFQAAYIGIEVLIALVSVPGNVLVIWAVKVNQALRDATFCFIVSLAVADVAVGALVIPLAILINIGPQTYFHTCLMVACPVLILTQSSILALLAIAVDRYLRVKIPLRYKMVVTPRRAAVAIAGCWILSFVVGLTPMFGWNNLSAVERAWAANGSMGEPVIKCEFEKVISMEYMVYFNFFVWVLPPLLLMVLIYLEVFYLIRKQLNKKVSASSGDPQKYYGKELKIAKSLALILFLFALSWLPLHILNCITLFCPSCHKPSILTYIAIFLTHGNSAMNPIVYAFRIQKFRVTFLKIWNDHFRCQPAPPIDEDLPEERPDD
# Assay: Displacement of [3H]DPCPX from human adenosine A1 receptor expressed in CHO cell membranes at 1 uM incubated for 60 mins by scintillation counting method
# Settings: Cell membrane
row,Structure (SMILES),inhibition [%]
1,CCCOC(=O)C1=C(C)NC(=O)NC1c1ccsc1 (racemic),44
2,CC1=C(C(=O)OC2CCCC2)C(c2ccco2)NC(=O)N1 (racemic),1
3,CC1=C(C(=O)OC2CCC2)C(c2cccs2)NC(=O)N1 (racemic),24
4,CC1=C(C(=O)OCC2CC2)C(c2ccoc2)NC(=O)N1 (racemic),29
5,CCOC(=O)C1=C(C)NC(=O)N[C@@H]1c1ccsc1,10
6,CCC(C)OC(=O)C1=C(C)NC(=O)NC1c1ccoc1 (racemic),13
7,CC1=C(C(=O)OCC(C)C)C(c2ccco2)NC(=O)N1 (racemic),27
8,CC1=C(C(=O)C2CC2)C(c2ccco2)NC(=O)N1 (racemic),2
9,CC1=C(C(=O)OCC2CC2)C(c2ccsc2)NC(=O)N1 (racemic),39
10,CC1=C(C(=O)OCc2ccccc2)C(c2cccs2)NC(=O)N1 (racemic),45
11,CCCC(=O)C1=C(C)NC(=O)NC1c1ccco1 (racemic),1
12,CC1=C(C(=O)SC(C)C)C(c2ccoc2)NC(=O)N1 (racemic),9
13,CC1=C(C(=O)OC2CCC2)C(c2ccoc2)NC(=O)N1 (racemic),20
14,CCC(C)OC(=O)C1=C(C)NC(=O)NC1c1ccco1 (racemic),6
15,CC1=C(C(=O)OCC2CC2)C(c2ccco2)NC(=O)N1 (racemic),29
16,CC1=C(C(=O)OCc2ccccc2)C(c2ccsc2)NC(=O)N1C (racemic),46

# Molecular target: T2, Adenosine receptor A2b (Homo sapiens, UniProt P29275)
# T2 sequence (P29275 whole entry): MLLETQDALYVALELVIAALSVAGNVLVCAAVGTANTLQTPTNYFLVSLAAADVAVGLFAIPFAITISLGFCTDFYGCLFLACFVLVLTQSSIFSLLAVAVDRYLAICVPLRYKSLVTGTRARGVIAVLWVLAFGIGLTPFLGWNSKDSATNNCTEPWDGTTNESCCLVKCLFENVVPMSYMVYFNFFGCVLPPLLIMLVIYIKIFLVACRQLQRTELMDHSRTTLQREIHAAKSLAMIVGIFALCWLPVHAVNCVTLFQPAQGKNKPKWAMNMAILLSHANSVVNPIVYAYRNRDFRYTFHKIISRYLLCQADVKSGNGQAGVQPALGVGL
# Assay: Displacement of [3H]DPCPX from human adenosine A2B receptor expressed in HEK293 cell membranes incubated for 30 mins by scintillation counting method
# Parameters: species or system Cell membrane
# Settings: not given
row,Structure (SMILES),Ki [nM]
1,CC1=C(C(=O)OCC(C)C)C(c2ccoc2)NC(=O)N1 (racemic),326
2,CCCOC(=O)C1=C(C)NC(=O)NC1c1ccsc1 (racemic),201
3,CC1=C(C(=O)OC2CCCC2)C(c2ccco2)NC(=O)N1 (racemic),577
4,CC1=C(C(=O)OC2CCC2)C(c2cccs2)NC(=O)N1 (racemic),1090
5,CC1=C(C(=O)OCC2CC2)C(c2ccoc2)NC(=O)N1 (racemic),426
6,CCOC(=O)C1=C(C)NC(=O)N[C@@H]1c1ccsc1,11.1
7,CCC(C)OC(=O)C1=C(C)NC(=O)NC1c1ccoc1 (racemic),201
8,CC1=C(C(=O)OCC(C)C)C(c2ccco2)NC(=O)N1 (racemic),199
9,CC1=C(C(=O)C2CC2)C(c2ccco2)NC(=O)N1 (racemic),1060
10,CC1=C(C(=O)OCC2CC2)C(c2ccsc2)NC(=O)N1 (racemic),724
11,CC1=C(C(=O)OCc2ccccc2)C(c2cccs2)NC(=O)N1 (racemic),1920
12,CCCC(=O)C1=C(C)NC(=O)NC1c1ccco1 (racemic),807
13,CC1=C(C(=O)SC(C)C)C(c2ccoc2)NC(=O)N1 (racemic),637
14,CC1=C(C(=O)OC2CCC2)C(c2ccoc2)NC(=O)N1 (racemic),307
15,CCC(C)OC(=O)C1=C(C)NC(=O)NC1c1ccco1 (racemic),84.3
16,CC1=C(C(=O)OCC2CC2)C(c2ccco2)NC(=O)N1 (racemic),138
17,CC1=C(C(=O)OCc2ccccc2)C(c2ccsc2)NC(=O)N1C (racemic),4520

# Molecular target: Adenosine receptor A2a (Homo sapiens) (UniProt P29274)
# Assay: Displacement of [3H]ZM2421385 from adenosine A2A receptor expressed in human HeLa cell membranes at 1 uM incubated for 30 mins by scintillation counting method
# Settings: Cell membrane
# Sequence of Adenosine receptor A2a (Homo sapiens) (P29274 whole entry): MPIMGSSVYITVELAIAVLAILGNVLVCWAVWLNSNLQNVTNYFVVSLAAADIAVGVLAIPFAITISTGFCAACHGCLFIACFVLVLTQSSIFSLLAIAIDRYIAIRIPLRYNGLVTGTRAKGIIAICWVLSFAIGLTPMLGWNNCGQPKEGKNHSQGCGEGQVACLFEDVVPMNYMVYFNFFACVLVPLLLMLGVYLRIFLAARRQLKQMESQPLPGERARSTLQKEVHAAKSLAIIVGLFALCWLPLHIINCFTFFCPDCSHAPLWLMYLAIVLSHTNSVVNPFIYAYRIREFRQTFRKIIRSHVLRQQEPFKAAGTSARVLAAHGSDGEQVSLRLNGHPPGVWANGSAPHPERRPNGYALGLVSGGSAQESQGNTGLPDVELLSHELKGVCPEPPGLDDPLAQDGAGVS
row,Structure (SMILES),inhibition [%]
1,CC1=C(C(=O)OCC(C)C)C(c2ccoc2)NC(=O)N1 (racemic),31
2,CC1=C(C(=O)OCc2ccccc2)C(c2ccco2)NC(=O)N1C (racemic),37
3,CCCOC(=O)C1=C(C)NC(=O)NC1c1ccsc1 (racemic),48
4,CC1=C(C(=O)OC2CCCC2)C(c2ccco2)NC(=O)N1 (racemic),23
5,CC1=C(C(=O)OC2CCC2)C(c2cccs2)NC(=O)N1 (racemic),26
6,CC1=C(C(=O)OCC2CC2)C(c2ccoc2)NC(=O)N1 (racemic),43
7,CCOC(=O)C1=C(C)NC(=O)N[C@@H]1c1ccsc1,9
8,CCC(C)OC(=O)C1=C(C)NC(=O)NC1c1ccoc1 (racemic),1
9,CC1=C(C(=O)OCC(C)C)C(c2ccco2)NC(=O)N1 (racemic),36
10,CC1=C(C(=O)C2CC2)C(c2ccco2)NC(=O)N1 (racemic),2
11,CC1=C(C(=O)OCC2CC2)C(c2ccsc2)NC(=O)N1 (racemic),46
12,CC1=C(C(=O)OCc2ccccc2)C(c2cccs2)NC(=O)N1 (racemic),30
13,CCCC(=O)C1=C(C)NC(=O)NC1c1ccco1 (racemic),6
14,CC1=C(C(=O)SC(C)C)C(c2ccoc2)NC(=O)N1 (racemic),2
15,CC1=C(C(=O)OC2CCC2)C(c2ccoc2)NC(=O)N1 (racemic),32
16,CCC(C)OC(=O)C1=C(C)NC(=O)NC1c1ccco1 (racemic),1
17,CC1=C(C(=O)OCC2CC2)C(c2ccco2)NC(=O)N1 (racemic),36
18,CC1=C(C(=O)OCc2ccccc2)C(c2ccsc2)NC(=O)N1C (racemic),30

# Molecular target: T3, Adenosine receptor A2b (Homo sapiens) (UniProt P29275)
# T3 sequence (whole entry): T2 sequence (P29275 whole entry)
# Assay: Displacement of [3H]DPCPX from human adenosine A2B receptor expressed in HEK293 cell membranes at 1 uM incubated for 30 mins by scintillation counting method
# Settings: Cell membrane, filed as antagonist
row,Structure (SMILES),inhibition [%]
1,CC1=C(C(=O)OCc2ccccc2)C(c2ccco2)NC(=O)N1C (racemic),41

# Molecular target: T4, Adenosine receptor A3 (Homo sapiens) (UniProt P0DMS8)
# T4 sequence (whole entry): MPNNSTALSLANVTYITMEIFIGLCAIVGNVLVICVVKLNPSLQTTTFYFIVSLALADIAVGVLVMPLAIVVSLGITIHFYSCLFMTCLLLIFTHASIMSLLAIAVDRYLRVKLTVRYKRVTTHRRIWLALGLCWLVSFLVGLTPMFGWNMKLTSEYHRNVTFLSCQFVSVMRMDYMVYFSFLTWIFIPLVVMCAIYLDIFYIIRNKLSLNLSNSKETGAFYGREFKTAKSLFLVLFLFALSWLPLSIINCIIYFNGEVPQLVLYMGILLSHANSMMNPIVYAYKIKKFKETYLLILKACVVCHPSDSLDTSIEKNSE
# Assay: Displacement of [3H]NECA from adenosine A3 receptor expressed in human HeLa cell membranes at 1 uM incubated for 180 mins by scintillation counting method
# Settings: Cell membrane
# Outline: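 hA3AR in HeLa membranes (3 pmol/mg protein) with 10 nM [3H]NECA (KD 8.7 nM); nonspecific binding with 100 μM R-PIA; incubated 180 min at 25 °C, washed, filtered, radioactivity counted.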
row,Structure (SMILES),inhibition [%]
1,CC1=C(C(=O)OCC(C)C)C(c2ccoc2)NC(=O)N1 (racemic),16
2,CC1=C(C(=O)OCc2ccccc2)C(c2ccco2)NC(=O)N1C (racemic),11
3,CCCOC(=O)C1=C(C)NC(=O)NC1c1ccsc1 (racemic),6
4,CC1=C(C(=O)OC2CCCC2)C(c2ccco2)NC(=O)N1 (racemic),14
5,CC1=C(C(=O)OC2CCC2)C(c2cccs2)NC(=O)N1 (racemic),2
6,CC1=C(C(=O)OCC2CC2)C(c2ccoc2)NC(=O)N1 (racemic),3
7,CCOC(=O)C1=C(C)NC(=O)N[C@@H]1c1ccsc1,6
8,CCC(C)OC(=O)C1=C(C)NC(=O)NC1c1ccoc1 (racemic),11
9,CC1=C(C(=O)OCC(C)C)C(c2ccco2)NC(=O)N1 (racemic),13
10,CC1=C(C(=O)C2CC2)C(c2ccco2)NC(=O)N1 (racemic),7
11,CC1=C(C(=O)OCC2CC2)C(c2ccsc2)NC(=O)N1 (racemic),3
12,CC1=C(C(=O)OCc2ccccc2)C(c2cccs2)NC(=O)N1 (racemic),8
13,CCCC(=O)C1=C(C)NC(=O)NC1c1ccco1 (racemic),1
14,CC1=C(C(=O)SC(C)C)C(c2ccoc2)NC(=O)N1 (racemic),3
15,CC1=C(C(=O)OC2CCC2)C(c2ccoc2)NC(=O)N1 (racemic),1
16,CCC(C)OC(=O)C1=C(C)NC(=O)NC1c1ccco1 (racemic),3
17,CC1=C(C(=O)OCC2CC2)C(c2ccco2)NC(=O)N1 (racemic),1
18,CC1=C(C(=O)OCc2ccccc2)C(c2ccsc2)NC(=O)N1C (racemic),14

# Molecular target: T5, Adenosine receptor A1 (Homo sapiens, UniProt P30542)
# T5 sequence (P30542 whole entry): T1 sequence (whole entry)
# Assay: Displacement of [3H]DPCPX from human adenosine A1 receptor expressed in CHO cell membranes incubated for 60 mins by scintillation counting method
# Parameters: species or system Cell membrane
# Settings: not given
row,Structure (SMILES),Ki [nM]
1,CC1=C(C(=O)OCC(C)C)C(c2ccoc2)NC(=O)N1 (racemic),3090
2,CC1=C(C(=O)OCc2ccccc2)C(c2ccco2)NC(=O)N1C (racemic),1740
